MT stabilizer = microtubule stabilization, imaging screen. actives 0.83% (n = 200,000). AID 2205. HeLa tubulin immunostaining HCS, 24 h; share of cells brighter than vehicle mean+2SD. % tubulin-high responders, % at 10 µM;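 active = plate Z-score above 3 for both tubulin-high and condensed-nucleus cell shares, with cell loss under 80%, at 10 µM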;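 note: anti alpha tubulin signal scored within the nucleus-defined area of each cell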
ABCB1 inh = inhibitors of human ABCB1 transporter, ABCG2 counter-screen; actives 0.067% (n = 190,000); inhibition, % at 6.6 µM; P08183; CCRF-Adr cells, JC-1 efflux, flow cytometry; AID 1326; in the data active = inhibition above about 40%;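 note: higher value means more JC-1 retained so stronger ABCB1 efflux block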
bCat nuc transl = beta-catenin nuclear translocation modulation; HeLa beta-catenin nuclear translocation, immunofluorescence imaging; AID 1665; actives 0.3% (n = 190,000); nuclear translocation activity, % at 5 µM;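 active = nuclear translocation activity above 50% at 5 µM, with a well cell count of 50 or more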;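 note: per-cell ratio of nuclear to cytoplasmic median beta-catenin stain intensity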
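System: HeLa cells, endogenous beta-catenin; compound dosing: 5 µM primary single dose, 0.1% DMSO, 0.02–20 µM confirmation series; incubation: 24 h compound exposure at 37°C, 5% CO2; signal: beta-catenin immunofluorescence imaging with DAPI; evaluation: % activation, nuclear-to-cytoplasmic median beta-catenin signal ratio per cell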
ABCG2 inh = blocks JC-1 efflux by human ABCG2 transporter | Q9UNQ0 | IgMXP3 cells, flow cytometry | inhibition, % at 6.6 µM | actives 0.1% (n = 190,000);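 active = inhibition above 80%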
Target sequence (Q9UNQ0 whole entry, looked up): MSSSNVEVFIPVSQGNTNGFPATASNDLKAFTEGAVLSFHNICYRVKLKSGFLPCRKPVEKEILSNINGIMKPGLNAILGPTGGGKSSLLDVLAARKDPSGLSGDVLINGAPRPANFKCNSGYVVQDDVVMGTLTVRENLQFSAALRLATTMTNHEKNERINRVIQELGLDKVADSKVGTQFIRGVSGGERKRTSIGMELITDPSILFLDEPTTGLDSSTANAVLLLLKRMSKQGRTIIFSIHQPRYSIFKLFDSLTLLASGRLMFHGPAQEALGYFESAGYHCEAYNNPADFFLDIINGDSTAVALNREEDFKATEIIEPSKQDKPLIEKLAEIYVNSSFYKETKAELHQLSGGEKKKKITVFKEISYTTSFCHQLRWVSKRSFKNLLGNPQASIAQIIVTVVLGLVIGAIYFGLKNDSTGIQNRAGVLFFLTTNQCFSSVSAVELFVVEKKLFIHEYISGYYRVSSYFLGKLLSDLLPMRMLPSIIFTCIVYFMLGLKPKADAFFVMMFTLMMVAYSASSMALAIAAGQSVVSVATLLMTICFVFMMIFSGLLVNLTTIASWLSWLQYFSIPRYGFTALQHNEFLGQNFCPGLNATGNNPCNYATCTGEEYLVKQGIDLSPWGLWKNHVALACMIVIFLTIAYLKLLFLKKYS
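Test system: IgMXP3 (ABCG2) plus far-red-tagged CCRF-Adr (ABCB1) cells. Reagent: JC-1 dye as substrate. Timing: 10 min exposure at 25 °C with rotation, no wash. Measured by: flow cytometric JC-1 green MFI at 530 nm. Read-out: percent efflux inhibition, scaled nicardipine 100% to DMSO 0%. Control set: nicardipine and DMSO wells.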
PKD1 kinase inh = PKD1 (human) kinase inhibition; AID 797; PKD1 kinase fluorescence polarization assay; actives 0.056% (n = 200,000); Q15139; inhibition, % (concentration not given with the values); in the data active = inhibition above about 50%
Each line names hits and unclear results; the compound was inactive in the other large screens. Sampled rows, rich in hits. Any-hit rate of the full collection: about 1%.

Cc1ccc(N=C2NC(=O)/C(=C\c3ccc(C)s3)S2)cc1	MT stabilizer 6.3
CC(=O)Nc1ccc2[nH]c(C)cc(=O)c2c1	none (no result: bCat nuc transl)
Cc1ccc(C(=O)Nc2nc(C)c(C(=O)Nc3ccc4c(c3)CCC4)s2)cc1	bCat nuc transl 183.0
Cc1ccccc1OCCNC(=O)CSc1ccc(C(F)(F)F)cc1[N+](=O)[O-]	none
CC(Sc1nnc2ccccn12)C(=O)Nc1ccc2c(c1)OCO2 (configuration not stated)	none
CCCNc1nc(Nc2ccc(C)cc2)nc(N2CCCC2)n1	none (no result: bCat nuc transl)
O=C(CCl)Nc1cn(-c2ccccc2)nc1-c1ccc(F)cc1	none
O=C1/C(=C/c2ccccc2)NC(=S)N1C(c1ccccc1)c1ccccc1	MT stabilizer 35.8, bCat nuc transl 60.8
O=C(Cc1cccs1)Nc1ccc(NC(=O)c2ccco2)cc1	none
COc1cccc(N2CCN(Cc3nc4ccccc4c(=O)[nH]3)CC2)c1	none
COc1ccccc1C1C2=C(N=C3SCC(=O)N31)c1ccccc1CC2 (configuration not stated)	none
O=c1cc(N2CCN(c3ccc(F)cc3)CC2)[nH]c(=O)n1C1CCCCC1	MT stabilizer 27.3
Cc1nc2c3cc(Cl)ccc3n(CCN3CCCCC3)c2s1	MT stabilizer 24.5, bCat nuc transl 96.7
CCC(=NCCc1c(C)[nH]c2ccccc12)C1=C(O)CC(c2ccccc2)CC1=O (configuration not stated)	MT stabilizer 14.8, bCat nuc transl 80.1
CC(C)(C)c1nc2ccccc2c2nnc(SCC(=O)Nc3nccs3)n12	MT stabilizer 42
CCn1c(=O)c(=O)[nH]c2cc(C(=O)NC3CCCc4ccccc43)ccc21 (configuration not stated)	MT stabilizer 29
Cn1c(=O)[nH]c(=O)c2c1nc(CN1CCN(c3cccc(Cl)c3)CC1)n2Cc1ccccc1Cl	MT stabilizer 14
CCN1CCN(C(=O)c2cc(S(=O)(=O)Nc3ccc(S(C)(=O)=O)cc3)ccc2Cl)CC1	none
CCCCNc1nc(-c2ccccc2)c(C(=O)OCC)cc1C#N	MT stabilizer 35.0 (no result: bCat nuc transl)
COc1ccc(C(=O)Cn2nnc(-c3ccccc3F)n2)cc1	none
S=C(NC1CCCC1)NN1CCOCC1	none
O=C(/C=C/c1ccco1)NC(=S)Nc1cccc(-c2nc3ccccc3o2)c1	MT stabilizer 27.7, bCat nuc transl 53.8
CCN(CC)c1ccc(C(=O)n2cnc3ccccc32)cc1	MT stabilizer 22.2
COc1ccc(C[C@H]2CN3C(=NC[C@H]3Cc3ccccc3)N2CCNC(=O)c2ccc(C)c(Br)c2)cc1	bCat nuc transl 63.3 (no result: MT stabilizer, ABCB1 inh, ABCG2 inh, PKD1 kinase inh)
Cc1nn(-c2ccccc2)c(C)c1/C=N/NC(=O)c1cc(C(C)(C)C)[nH]n1	none
CCOC(=O)N/N=C/c1ccc(N(CC)CC)cc1O	MT stabilizer 16
Cc1ccc(C)c2nc(Cl)c(C3NC(=O)c4ccccc4N3)cc12 (configuration not stated)	MT stabilizer 16
Cc1cccc(Cn2c(=O)n(-c3ccc(CC(=O)NCc4ccco4)cc3)c(=O)c3sccc32)c1	MT stabilizer 28.9
Cc1ccc(C2C(C#N)=C(N)N(N(C)C)C3=C2C(=O)CCC3)cc1 (configuration not stated)	none (no result: bCat nuc transl)
CNc1cc(C)nc(-n2nc(C)cc2C)n1	none
CCCOc1c(OC)cccc1C1CC(=O)Nc2cc(OC)c(OC)c(OC)c21 (configuration not stated)	none (no result: bCat nuc transl)
Cc1ccc(C(=O)n2c3ccccc3c3ccccc32)cc1	MT stabilizer 44.0, bCat nuc transl 95.8
CCCNc1nc(-c2ccccc2)c(C(=O)OCC)cc1C#N	MT stabilizer 27.4
Cc1ccc(N=C2NC(=O)/C(=C/c3cccn3C)S2)cc1C	none (no result: MT stabilizer, ABCB1 inh, ABCG2 inh, PKD1 kinase inh)
Cc1ccc(C(=O)Nc2ncc(Cc3ccc(SC(F)F)cc3)s2)cc1	bCat nuc transl 135
CCOC(=O)c1[nH]c(C)c(C(=O)Nc2cc(Cl)ccc2C)c1C	MT stabilizer 38.1, bCat nuc transl 58.1
O=C(N/N=C/C1CC=CCC1)c1cc(-c2cccnc2)nc2ccccc12 (configuration not stated)	none
Cc1ccc2[nH]c(-c3ccccc3)cc(=O)c2c1	MT stabilizer 43.0, bCat nuc transl 92.9
CCN1/C(=C/c2ccc3cc(C)ccc3[n+]2CC)Sc2ccccc21	MT stabilizer 68, ABCG2 inh active (no result: ABCB1 inh)
COc1ccc(/C=C2/C(=O)OCc3cc(OC)c(OC)cc32)cc1	MT stabilizer 20
COc1ccc2nc(N/C(N)=N/S(C)(=O)=O)nc(C)c2c1	none (no result: MT stabilizer, ABCB1 inh, ABCG2 inh, PKD1 kinase inh)
c1ccc(C2c3c(ccc4ccccc34)Oc3ncn4nc(-c5ccco5)nc4c32)cc1 (configuration not stated)	MT stabilizer 12
Cc1ccc(-c2csc3ncnc(SCC(=O)Nc4nnc(C)s4)c23)cc1	none
COc1cc(/C=C2\SC(=Nc3ccccc3)N(CCc3c[nH]c4ccccc34)C2=O)ccc1OC(C)C(=O)O (configuration not stated)	none
O=c1[nH]c(CN2CCN(c3ccc(O)cc3)CC2)nc2scc(-c3ccc(Cl)cc3)c12	MT stabilizer 21
O=C(CSc1n[nH]c(-c2ccccc2O)n1)N1CCCc2ccccc21	MT stabilizer 47.5
COc1ccc(OC)c(Nc2ncnc3c2cnn3-c2cccc(C)c2)c1	MT stabilizer 35
O=C(O)c1ccc(/C=N/NC(=O)c2cc(-c3cccs3)nc3ccccc23)cc1	none
NNC(=O)c1csc(-c2ncc(C(F)(F)F)cc2Cl)n1	none (no result: MT stabilizer, ABCB1 inh, ABCG2 inh, PKD1 kinase inh)
c1ccn2cc(-c3ccc4c(c3)OCCO4)nc2c1	none
Cc1ccc(C2CC(c3ccccc3)=NN2C(=S)Nc2ccccc2)o1 (configuration not stated)	MT stabilizer 50 (no result: bCat nuc transl)
COC(=O)Cn1c2ccc(Cl)cc2c2nc(C)sc21	none (no result: MT stabilizer, ABCB1 inh, ABCG2 inh, PKD1 kinase inh)
CCc1cccc(CC)c1NC(=S)Nc1ccccc1	none
COC(=O)/C=C/c1ccccc1S(=O)(=O)N(Cc1ccccc1)Cc1ccco1	bCat nuc transl 74 (no result: MT stabilizer, ABCB1 inh, ABCG2 inh, PKD1 kinase inh)
Cc1cccc(-n2c(CNC(=O)c3cccc([N+](=O)[O-])c3C)n[nH]c2=S)c1	MT stabilizer 13.7
O=C(NCCc1ccccc1)C1CCN(S(=O)(=O)c2ccc(-c3nn[nH]n3)cc2)CC1	none
CCN(CC)c1ccc(/C=N/n2nnnc2N)c(O)c1	MT stabilizer 24 (no result: bCat nuc transl)
O=C(CCCn1c(=O)[nH]c2cc(Cl)ccc2c1=O)NCCCN1CCN(c2ccc(F)cc2)CC1	none
Cc1cc(NC(=O)CSc2nc3ccccc3c(=O)n2C(C)c2ccccc2)no1 (configuration not stated)	none (no result: bCat nuc transl)
Cc1ccc(NC(=S)NNC(=O)c2ccccc2OC(F)F)cc1	MT stabilizer 45.3
Cc1ccoc1C(=O)NCCNc1ccc(Cl)cc1[N+](=O)[O-]	none
CC1CCN(CC(=O)Nc2ccc(Br)cc2[N+](=O)[O-])CC1	none
COc1ccc(/C=N/NC(=O)c2ccc3ccccc3c2)cc1OS(=O)(=O)c1ccc(NC(C)=O)cc1	bCat nuc transl 108.9
Cc1ccc(-c2cc(C(=O)N/N=C/c3c(C)nn(-c4ccccc4)c3C)[nH]n2)cc1	bCat nuc transl 101.7
COc1cc(OC)cc(C(=O)N/N=C/c2ccc(OC)c(COc3ccc(F)cc3)c2)c1	bCat nuc transl 212.7
COc1ccc(-n2c(SC(C)C(=O)Nc3ncc(Cl)cc3Cl)nc3ccccc32)cc1 (configuration not stated)	MT stabilizer 18
O=C(NCc1ccccc1Cl)c1ccc(S(=O)(=O)Nc2cccc(C(F)(F)F)c2)cc1	none
CCOc1ccc(Cc2c(Cl)nc(SC)nc2N(C)C)cc1	MT stabilizer 22.4
